According to PMC5730364 (Investigative Ophthalmology & Visual Science, 2017):
Square brackets hold non-standard residues; d marks the D form. Peptide text beside a SMILES is read from it. Orn = NCCC[C@H](N)C(=O)O

Tests used:
[1] = tested on: corneal epithelial scrape wounds; test: In vivo corneal epithelial wound healing; design: species or system C57BL/6 mice
Method in brief: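 C57BL/6 mice (9–13 weeks) were anaesthetised with ketamine 100 mg/kg plus xylazine 10 mg/kg ip. A 2-mm diameter corneal epithelial scrape wound was made in the right eye with an Algerbrush. Then 5 μL of test peptide (2, 64 or 640 μg/mL) or PBS vehicle was applied topically immediately, 5 min later, and at 6, 12 and 18 h. Wounds were stained with 1.5 μL 1% sodium fluorescein every 6 h until closure (24 h), imaged, and their areas measured.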

S. aureus 49525_Xen36 = test: Time-kill bactericidal activity, bioluminescence; assay type: cell-based, Staphylococcus aureus; settings: 30 minutes' incubation, Fig. 4
Method in brief: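 Bioluminescent S. aureus Xen36 was grown from a single colony in LB overnight at 37°C with agitation. It was diluted 1:10 into fresh LB for 2 h at 37°C to mid-log phase and adjusted by OD600 to 1 × 10⁷ CFU/mL. Then 100 μL per well was exposed to a concentration series of test peptide for 30 min. Viable-cell luminescence was read by IVIS Lumina imaging (open filter, binning 4, f-stop 1, 30 s count). Results are mean ± SE of triplicates from two independent experiments.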

P. aeruginosa 19660_Xen5 = test: Time-kill bactericidal activity, bioluminescence; assay type: cell-based, Pseudomonas aeruginosa; settings: Fig. 2
Method in brief: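 Luciferase-tagged strain grown from a single colony in LB at 37°C overnight with agitation, diluted 1:10 into fresh LB and grown 2 h at 37°C to mid-log. Adjusted by OD600 to 1 × 10⁷ CFU/mL and exposed to test compound at several concentrations for 0, 30, 60 and 120 min. Viable cells quantified noninvasively by bioluminescence imaging. Mean ± SE of triplicates from two independent experiments.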

C[C@H](NC(=O)[C@H](Cc1ccccc1)NC(=O)[C@H](C)NC(=O)[C@H](Cc1ccccc1)NC(=O)[C@H](CCCN)NC(=O)[C@H](C)NC(=O)[C@H](Cc1ccccc1)NC(=O)[C@H](CCCN)NC(=O)[C@H](CCCN)NC(=O)[C@H](C)NC(=O)[C@H](Cc1ccccc1)NC(=O)[C@H](CCCN)NC(=O)[C@H](CCCN)NC(=O)[C@H](Cc1ccccc1)NC(=O)[C@H](CCCN)NC(=O)[C@H](CCCN)NC(=O)[C@H](C)NC(=O)[C@H](Cc1ccccc1)NC(=O)[C@H](CCCN)NC(=O)[C@H](CCCN)NC(=O)[C@H](C)NC(=O)[C@@H](N)Cc1ccccc1)C(=O)N[C@@H](Cc1ccccc1)C(=O)O [RP444] (H-FA[Orn][Orn]FA[Orn][Orn]F[Orn][Orn]FA[Orn][Orn]FA[Orn]FAFAF-OH)
wound closure vs vehicle ([1]; at 24 hours following topical ocular administration, 2, 64 or 640 μg/mL): No statistically significant difference in closure
effect on corneal epithelial wound healing ([1]; mice, topical 5 μL RP444 2, 64 or 640 μg/mL at 0 h, 5 minutes, 6, 12, 18 hours post wound, two independent experiments, n = 7-10 mice/group): did not affect corneal epithelial wound healing

NC[C@H]1O[C@H](O[C@H]2[C@H](O)[C@@H](O[C@H]3O[C@H](CO)[C@@H](O)[C@H](N)[C@H]3O)[C@H](N)C[C@@H]2N)[C@H](N)C[C@@H]1O [tobramycin]
bactericidal activity against S. aureus (S. aureus 49525_Xen36): neither tobramycin nor vancomycin exhibited any bactericidal effect
bactericidal activity following 60 minutes of exposure (P. aeruginosa 19660_Xen5; 60 minutes): bactericidal effects at 60 minutes

CN[C@H](CC(C)C)C(=O)N[C@H]1C(=O)N[C@@H](CC(N)=O)C(=O)N[C@H]2C(=O)N[C@H]3C(=O)N[C@H](C(=O)N[C@H](C(=O)O)c4cc(O)cc(O)c4-c4cc3ccc4O)[C@H](O)c3ccc(c(Cl)c3)Oc3cc2cc(c3O[C@@H]2O[C@H](CO)[C@@H](O)[C@H](O)[C@H]2O[C@H]2C[C@](C)(N)[C@H](O)[C@H](C)O2)Oc2ccc(cc2Cl)[C@H]1O [vancomycin]
bactericidal activity against S. aureus (S. aureus 49525_Xen36): neither tobramycin nor vancomycin exhibited any bactericidal effect
bactericidal activity during the short incubation time period (P. aeruginosa 19660_Xen5; 2 hours): no evidence of bactericidal activity
